Published values from different studies.
Target: Mitogen-activated protein kinase kinase kinase kinase 4 (MAP4K4, Homo sapiens, UniProt O95819)

SMILES | test | conditions | remaining binding [%]
CC1CCCN1c1nccc(-c2cnn3ncccc23)n1 (stereo not drawn) | binding | 1 µM | 100
Cc1c(C(=O)O)cc(-c2ccc(C3CCNCC3)cc2)c2ccc(-c3ccc(C(F)(F)F)cc3)cc12 | binding, competition with immobilised ligand | 1 µM | 76
O=C(NCC1CCOCC1)c1n[nH]cc1NC(=O)c1c(F)cccc1F | binding, competition with immobilised ligand | 1 µM | 91
F[C@@H]1CCN(c2nccc(-c3cnn4ncccc34)n2)C1 | binding | 1 µM | 76
O=C1CCc2cc(Nc3cc(OC4CCOCC4)c([N+](=O)[O-])cc3Cl)ccc2N1 | cell-free assay, competition with immobilised ligand | 1 µM | 100
CN(C)c1nccc(-c2cnn3ncccc23)n1 | binding | 1 µM | 87
C[C@@H](c1ccc(-n2cnc3c(N)ncnc32)cc1)N1CCc2nn(C)c(Cc3ccccc3)c2C1=O | binding, competition with immobilised ligand | 0.1 µM | 97
O=C(c1ccc(Nc2ncc(Cl)c(-c3cc4ccccc4s3)n2)cc1)N1CCC(N2CCCC2)CC1 | binding, competition with immobilised ligand | 1 µM | 34
C=CC(=O)N1CCC(C(=O)NCC(=O)N2CCN(c3nc(-c4cnc(N)nc4C(F)F)nc(N4CCOCC4)n3)CC2)CC1 | binding, competition with immobilised ligand | 1 µM | 80
FC(F)(F)Oc1cccc(-c2cnc3ccc(-c4ccncc4)nn23)c1 | cell-free assay, competition with immobilised ligand | 5 µM | 49
O=C(c1ccc(Nc2ncc(Cl)c(-c3ccc(Cl)s3)n2)cc1)N1CCC(N2CCCC2)CC1 | binding, competition with immobilised ligand | 1 µM | 26
Nc1ncc2c(n1)-c1c([nH]c3ccc(C#CC4CC4)cc13)CCCC2 | binding, competition with immobilised ligand | 1 µM | 90
CN(c1nccc(-c2cnn3ncccc23)n1)C1CC1 | binding | 1 µM | 13
Cc1nccc(COC(=O)N2C[C@@H]3[C@@H](CNC(=O)c4ccc5[nH]nnc5c4)[C@@H]3C2)n1 | cell-free assay, competition with immobilised ligand | 1 µM | 99
O=C(NCCCN1CCOCC1)c1ccc(Nc2nccc(-c3cc4ccccc4s3)n2)cc1 | binding, competition with immobilised ligand | 1 µM | 100
CS(=O)(=O)NCC[C@H](NC(=O)c1cncc2c1cnn2-c1ccc(F)cc1)c1ccnc(S(C)(=O)=O)c1 | cell-free assay, competition with immobilised ligand | 1 µM | 86
N[C@@H]1CCN(c2nccc(-c3cnn4ncccc34)n2)C1 | binding | 1 µM | 100
C[C@H](c1cccc(C#N)c1)n1cc(Cl)cc(C(N)=O)c1=N | cell-free assay, competition with immobilised ligand | 1 µM | 100
COc1cnc(Nc2cccc(S(N)(=O)=O)c2)nc1N1CCN(c2ccccc2)C(=O)C1 | binding, competition with immobilised ligand | 1 µM | 100
FC(F)(F)c1ccc2c(c1)nc(-c1cccnc1)n2C1CC1 | cell-free assay, competition with immobilised ligand | 1 µM | 100
c1cnn2ncc(-c3ccnc(N4CCC45COC5)n3)c2c1 | binding | 1 µM | 77
